{"source": "ChEMBL document CHEMBL5150070", "about": "“Tricyclic SpiroLactams Kill Mycobacteria In Vitro and In Vivo by Inhibiting Type II NADH Dehydrogenases” (J Med Chem, 2022)", "key": {"[1]": {"system": "Mycobacterium tuberculosis", "experiment": "Inhibition of Ndh2 in Mycobacterium tuberculosis assessed as increase in NADH/NAD+ ratio at 600 nM measured after 24 hrs", "method_in_brief": "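Mid-log H37Rv diluted to OD600 0.3 and exposed to compound at 37°C for 2 and 24 h. Pellets extracted in 0.2 M HCl (NAD⁺) or 0.2 M NaOH (NADH), bead-milled, heated 55°C 10 min, neutralised. NAD/NADH-Glo luminescence read against an NADH standard curve, corrected for OD600. Three independent experiments, duplicate technical replicates.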"}, "Acinetobacter baumannii": {"system": "Acinetobacter baumannii", "experiment": "Antibiotic activity against Acinetobacter baumannii LMG-17978 assessed as reduction in bacterial cell growth by measuring resazurin reduction incubated for 6 days by fluorescence microplate based assay", "assay_type": "functional", "conditions": "LMG-17978, 144 h, time 6 day"}, "[2]": {"target": "T1, Type II NADH:quinone oxidoreductase NdhA (Mycobacterium tuberculosis, UniProt P95200)", "T1 sequence (P95200 whole entry)": "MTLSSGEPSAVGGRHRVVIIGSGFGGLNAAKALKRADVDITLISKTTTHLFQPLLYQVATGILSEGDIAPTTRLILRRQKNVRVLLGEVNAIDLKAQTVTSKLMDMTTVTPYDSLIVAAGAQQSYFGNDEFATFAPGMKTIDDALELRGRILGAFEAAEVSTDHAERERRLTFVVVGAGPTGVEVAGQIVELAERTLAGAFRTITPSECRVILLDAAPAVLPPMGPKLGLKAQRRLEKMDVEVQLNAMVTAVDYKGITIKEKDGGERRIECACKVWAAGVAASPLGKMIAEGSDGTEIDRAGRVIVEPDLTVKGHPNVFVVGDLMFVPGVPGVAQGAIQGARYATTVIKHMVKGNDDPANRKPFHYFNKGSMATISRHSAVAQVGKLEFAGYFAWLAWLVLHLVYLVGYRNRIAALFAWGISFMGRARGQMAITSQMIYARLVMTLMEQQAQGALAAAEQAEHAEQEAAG", "experiment": "Inhibition of Mycobacterium smegmatis MC2 155 recombinant ndhA assessed as rate of NADH oxidation in the presence of an electron acceptor menadione", "set-up": "species or system Mycolicibacterium smegmatis"}, "[3]": {"system": "Mycobacterium tuberculosis", "experiment": "Bactericidal activity against Non-replicating Mycobacterium tuberculosis ss18b-lux model assessed as decrease in luminescence at 10 to 10000 nM", "assay_type": "functional, organism-based", "conditions": "dose 10-10000 nM, TDE = time-dependent effect", "method_in_brief": "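Non-replicating streptomycin-starved 18b-lux (14-day starvation) diluted to OD600 0.15 in white 96-well plates with compound and incubated at 37°C. Luminescence read on days 1, 2, 5 and 7 and expressed relative to no-antibiotic controls (n ≥ 3).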"}}, "note": "pIC50: −log10 of the molar value. Active and inactive are the calls of the source. The rule behind the calls is not given here."}
{"molecule": "CC(C)[C@H]1CO[C@]23CCN(Cc4ccc(C(F)(F)F)cc4)C[C@H]2CCC(=O)N13", "values": [{"measurement": "inhibition", "setting": "[1]", "result": "Active"}, {"measurement": "MIC", "setting": "Acinetobacter baumannii", "result": "> 100", "unit": "µM"}, {"measurement": "pIC50", "setting": "[2]", "result": 7.23}, {"measurement": "Activity", "setting": "[3]", "result": "Tde"}]}
